This is an account of results in ChEMBL document CHEMBL1667766, “Synthesis of elastin based peptides conjugated to benzisoxazole as a new class of potent antimicrobials--A novel approach to enhance biocompatibility” (2011).

Common to all, as to type: functional
The subject of assay [1] is Escherichia coli. The assay can be described thus: Antimicrobial activity against Escherichia coli after 72 hrs by microdilution method. For orientation: Dilution methods test growth across graded concentrations, often in twofold steps.
Assay [2] has as its system Xanthomonas oryzae. The assay can be described thus: Antimicrobial activity against Xanthomonas oryzae after 72 hrs by microdilution method.
The subject of assay [3] is Aspergillus niger. As to the kind of experiment: Antifungal activity against Aspergillus niger after 24 hrs by agar well diffusion method. The procedure, abridged: (§1)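 Fungi subcultured in 25 mL nutrient broth for one day to give inoculum, then spread on solidified Sabouraud agar. Wells punched with a 6 mm cork borer and filled with 0.1 mL test solution in DMSO, prepared from a 1 mg/mL stock. Bavistin as reference, DMSO as negative control. Read-out is inhibition zone diameter (mm).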
For orientation: A growth-free zone around the sample is the usual read-out of agar diffusion tests.

Assay [4] concerns Escherichia coli. As to the kind of experiment: Antimicrobial activity against Escherichia coli after 24 hrs by agar well diffusion method. The procedure, abridged:
(§2)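 Bacteria grown in nutrient broth at 37 °C for 24 h, subcultured in 25 mL broth at room temperature, then spread on nutrient agar. Wells (6 mm cork borer) filled with 0.1 mL test solution in DMSO, prepared from a 1 mg/mL stock. Amoxicillin as reference, DMSO as negative control. Plates kept 24 h at 37 °C; inhibition zone measured in mm.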

The subject of assay [5] is Xanthomonas oryzae. As to the kind of experiment: Antimicrobial activity against Xanthomonas oryzae after 24 hrs by agar well diffusion method.
Assay [6] relates to Aspergillus flavus. The assay can be described thus: Antifungal activity against Aspergillus flavus after 24 hrs by agar well diffusion method. The procedure, abridged:
as §1

In assay [7] the test system is Staphylococcus. The assay can be described thus: Antimicrobial activity against coagulase positive Staphylococcus after 72 hrs by microdilution method.
Assay [8] has as its system Aspergillus flavus. As to the kind of experiment: Antifungal activity against Aspergillus flavus after 72 hrs by microdilution method.
In assay [9] the test system is Aspergillus niger. The assay can be described thus: Antifungal activity against Aspergillus niger after 72 hrs by microdilution method.
The subject of assay [10] is Klebsiella pneumoniae. The assay can be described thus: Antimicrobial activity against Klebsiella pneumoniae after 72 hrs by microdilution method.
The subject of assay [11] is Fusarium oxysporum. The assay can be described thus: Antifungal activity against Fusarium oxysporum after 24 hrs by agar well diffusion method. The procedure, abridged: as §1
In assay [12] the test system is Fusarium oxysporum. As to the kind of experiment: Antifungal activity against Fusarium oxysporum after 72 hrs by microdilution method.
The subject of assay [13] is Staphylococcus. The assay can be described thus: Antimicrobial activity against coagulase positive Staphylococcus after 24 hrs by agar well diffusion method. The procedure, abridged:
as §2

Assay [14] concerns Klebsiella pneumoniae. As to the kind of experiment: Antimicrobial activity against Klebsiella pneumoniae after 24 hrs by agar well diffusion method. The procedure, abridged:
as §2

*1 amine or outer side, *2 acyl side, *3 side chain or, on linkers, in order; H or OH if unused. Where a SMILES comes first, the peptide text is derived from it. [ ]: non-standard residue; d: D form. The star is where a group is joined. X2 = CC(C)[C@H](N[*:1])C(=O)NC(=O)[*:2]; X1 = Fc1ccc2c(C3CCN(*)CC3)noc2c1

The MIC is the least concentration at which growth counts as inhibited. The low end stands for greater potency, the high end for weaker potency. Turning to `CC(C)[C@H](NC(=O)CNC(=O)[C@@H]1CCCN1C(=O)[C@H](Cc1ccccc1)NC(=O)CNC(=O)[C@H](CCC(=O)O)NC(=O)CN)C(=O)NCC(=O)N[C@H](C(=O)N1CCC[C@H]1C(=O)NCC(=O)N[C@H](C(=O)NCC(=O)N[C@H](C(=O)N1CCC[C@H]1C(=O)NCC(=O)N[C@H](C(=O)NCC(=O)N[C@H](C(=O)N1CCC[C@H]1C(=O)NCC(=O)N[C@@H](Cc1ccccc1)C(=O)NCC(=O)N[C@@H](Cc1ccccc1)C(=O)N1CCC[C@H]1C(=O)NCC(=O)N[C@@H](Cc1ccccc1)C(=O)NCC(=O)N[C@@H](Cc1ccccc1)C(=O)N1CCC[C@H]1C(=O)N1CCC(c2noc3cc(F)ccc23)CC1)C(C)C)C(C)C)C(C)C)C(C)C)C(C)C.O=C(O)C(F)(F)F` (H-GEGFPGVGVPGVGVPGVGVPGFGFPGFGFP-X1), the MIC amounted to 10 µg/mL against Escherichia coli [1]; 9 µg/mL against Xanthomonas oryzae [2]; 11 µg/mL against Staphylococcus [7]; 3 µg/mL in the assay on Aspergillus flavus [8]; 3 µg/mL against Aspergillus niger [9]; 9 µg/mL against Klebsiella pneumoniae [10]. Further, in the assay on Fusarium oxysporum [12], the MIC worked out at 4 µg/mL. Moreover, the “inhibition zone (IZ)” value with Aspergillus niger [3] was 36 mm; in the assay on Escherichia coli [4] it was 15 mm; with Xanthomonas oryzae [5], 18 mm; in the assay on Aspergillus flavus [6], 32 mm; in the assay with Fusarium oxysporum [11], 31 mm; in the assay on Staphylococcus [13], 20 mm. Besides, the “inhibition zone (IZ)” value with Klebsiella pneumoniae [14] is on record as 17 mm.
As to `CC(C)[C@H](NC(=O)CNC(=O)[C@@H]1CCCN1C(=O)[C@H](Cc1ccccc1)NC(=O)CNC(=O)[C@H](Cc1ccccc1)NC(=O)CNC(=O)[C@@H]1CCCN1C(=O)[C@H](Cc1ccccc1)NC(=O)CNC(=O)[C@@H](NC(=O)CNC(=O)[C@@H]1CCCN1C(=O)[C@@H](NC(=O)NC(=O)[C@@H](NC(=O)CNC(=O)[C@@H]1CCCN1C(=O)[C@H](Cc1ccccc1)NC(=O)CNC(=O)[C@H](CCC(=O)O)NC(=O)CN)C(C)C)C(C)C)C(C)C)C(=O)NCC(=O)N[C@H](C(=O)N1CCC[C@H]1C(=O)NCC(=O)N[C@H](C(=O)NCC(=O)N[C@@H](Cc1ccccc1)C(=O)N1CCC[C@H]1C(=O)N1CCC(c2noc3cc(F)ccc23)CC1)C(C)C)C(C)C.O=C(O)C(F)(F)F` (H-GEGFPG[X2]VPGVGFPGFGFPGVGVPGVGFP-X1), the minimal inhibitory concentration (MIC) amounted to 12 µg/mL in the assay with Escherichia coli [1]; 10 µg/mL against Xanthomonas oryzae [2]; 13 µg/mL in the assay on Staphylococcus [7]; 4 µg/mL with Aspergillus flavus [8]; 4 µg/mL in the assay on Aspergillus niger [9]; 10 µg/mL in the assay with Klebsiella pneumoniae [10]. In the assay with Fusarium oxysporum [12], this compound showed an MIC of 5 µg/mL. For the same compound, the “inhibition zone (IZ)” value in the assay on Aspergillus niger [3] came to 34 mm; in the assay on Escherichia coli [4], 12 mm; with Xanthomonas oryzae [5], 14 mm; in the assay with Aspergillus flavus [6], 28 mm; in the assay with Fusarium oxysporum [11], 28 mm; in the assay on Staphylococcus [13], 16 mm. For the same compound, in the assay on Klebsiella pneumoniae [14], the “inhibition zone (IZ)” value is 11 mm.
Consider `NCC(=O)N[C@@H](Cc1ccccc1)C(=O)NCC(=O)N[C@@H](Cc1ccccc1)C(=O)N1CCC[C@H]1C(=O)N1CCC(c2noc3cc(F)ccc23)CC1.O=C(O)C(F)(F)F` (H-GFGFP-X1), for which the MIC in the assay on Escherichia coli [1] is 8 µg/mL; against Xanthomonas oryzae [2] it was 9 µg/mL; against Staphylococcus [7], 8 µg/mL; against Aspergillus flavus [8], 8 µg/mL; in the assay on Aspergillus niger [9], 6 µg/mL; in the assay on Klebsiella pneumoniae [10], 6 µg/mL. In the assay with Fusarium oxysporum [12], this compound displayed an MIC of 8 µg/mL. Besides, the “inhibition zone (IZ)” value in the assay with Aspergillus niger [3] amounted to 29 mm; in the assay with Escherichia coli [4] it was 25 mm; with Xanthomonas oryzae [5], 20 mm; in the assay with Aspergillus flavus [6] it was 21 mm; in the assay with Fusarium oxysporum [11], 23 mm; in the assay with Staphylococcus [13], 18 mm. For the same compound, the “inhibition zone (IZ)” value in the assay with Klebsiella pneumoniae [14] came to 18 mm.
As for `C[C@H](NC(=O)CNC(=O)CN)C(=O)N1CCC[C@H]1C(=O)N1CCC(c2noc3cc(F)ccc23)CC1.O=C(O)C(F)(F)F` (H-GGAP-X1), the MIC was found to be 17 µg/mL in the assay with Escherichia coli [1]; 13 µg/mL in the assay with Xanthomonas oryzae [2]; 16 µg/mL in the assay on Staphylococcus [7]; 18 µg/mL in the assay with Aspergillus flavus [8]; 15 µg/mL with Aspergillus niger [9]; 14 µg/mL in the assay on Klebsiella pneumoniae [10]. The compound further gave an MIC in the assay with Fusarium oxysporum [12] of 19 µg/mL. Moreover, the “inhibition zone (IZ)” value is listed as 19 mm with Aspergillus niger [3]; 18 mm in the assay with Escherichia coli [4]; 13 mm with Xanthomonas oryzae [5]; 13 mm in the assay with Aspergillus flavus [6]; 16 mm with Fusarium oxysporum [11]; 11 mm with Staphylococcus [13]. Besides, in the assay on Klebsiella pneumoniae [14], the “inhibition zone (IZ)” value stood at 12 mm.
`NCC(=O)NCC(=O)N[C@@H](Cc1ccccc1)C(=O)N1CCC[C@H]1C(=O)N1CCC(c2noc3cc(F)ccc23)CC1.O=C(O)C(F)(F)F` (H-GGFP-X1): the MIC against Escherichia coli [1] stood at 14 µg/mL; in the assay with Xanthomonas oryzae [2] it was 11 µg/mL; with Staphylococcus [7], 13 µg/mL; in the assay with Aspergillus flavus [8], 15 µg/mL; against Aspergillus niger [9] it was 11 µg/mL; against Klebsiella pneumoniae [10], 11 µg/mL. For the same compound, the minimum inhibitory concentration (MIC) in the assay on Fusarium oxysporum [12] was found to be 16 µg/mL. Besides, the “inhibition zone (IZ)” value is 25 mm in the assay with Aspergillus niger [3]; 22 mm in the assay with Escherichia coli [4]; 16 mm in the assay with Xanthomonas oryzae [5]; 16 mm with Aspergillus flavus [6]; 20 mm in the assay with Fusarium oxysporum [11]; 14 mm in the assay on Staphylococcus [13]. Moreover, the “inhibition zone (IZ)” value with Klebsiella pneumoniae [14] is listed as 15 mm.
Take `CC(C)[C@H](NC(=O)CN)C(=O)NCC(=O)N[C@H](C(=O)N1CCC[C@H]1C(=O)N1CCC(c2noc3cc(F)ccc23)CC1)C(C)C.O=C(O)C(F)(F)F` (H-GVGVP-X1): the MIC against Escherichia coli [1] is 11 µg/mL; in the assay with Xanthomonas oryzae [2] it was 10 µg/mL; in the assay with Staphylococcus [7] it was 10 µg/mL; in the assay on Aspergillus flavus [8], 9 µg/mL; in the assay on Aspergillus niger [9] it was 8 µg/mL; with Klebsiella pneumoniae [10], 8 µg/mL. Besides, the minimum inhibitory concentration (MIC) against Fusarium oxysporum [12] amounted to 10 µg/mL. The “inhibition zone (IZ)” value came to 27 mm with Aspergillus niger [3]; 23 mm with Escherichia coli [4]; 17 mm in the assay with Xanthomonas oryzae [5]; 17 mm with Aspergillus flavus [6]; 21 mm with Fusarium oxysporum [11]; 15 mm with Staphylococcus [13]. Further, the “inhibition zone (IZ)” value with Klebsiella pneumoniae [14] was found to be 17 mm.
